Measurements from ChEMBL document CHEMBL3045116, “Synthesis and biological evaluation of 2-(5-substituted-1-((diethylamino)methyl)-2-oxoindolin-3-ylidene)-N-substituted-hydrazinecarbothioamides” (Med Chem Res, 2013).

Legend:
Influenza B virus = assay: Antiviral activity against Influenza B virus infected in MDCK cells assessed as reduction of virus-induced cytopathic effect after 3 days by colorimetric formazan-based MTS assay; assay type: functional, organism-based; settings: 72 h
How it was run: (§1)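 Confluent cell monolayers were infected with 100 CCID50 of virus, and serial dilutions of compound were added at the time of infection.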

Influenza A virus H3N2 = assay: Antiviral activity against Influenza A virus H3N2 infected MDCK cells assessed as reduction of virus-induced cytopathic effect after 3 days by colorimetric formazan-based MTS assay; assay type: functional, organism-based; settings: 72 h; how it was run: as §1
Human alphaherpesvirus 1 [1] = assay: Antiviral activity against Human herpesvirus 1 strain KOS infected human HEL cells assessed as reduction of virus-induced cytopathic effect after 3 days by colorimetric formazan-based MTS assay; assay type: functional, organism-based; settings: Human alphaherpesvirus 1, KOS, 72 h; how it was run: as §1
Felid alphaherpesvirus 1 = assay: Antiviral activity against Felid herpesvirus 1 infected cat CRFK cells assessed as reduction of virus-induced cytopathic effect after 3 days by colorimetric formazan-based MTS assay; assay type: functional, organism-based; settings: Felid alphaherpesvirus 1, CRFK, 72 h
How it was run: (§2)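 Cells grown to confluency in 96-well plates ([…], Vero for lines 9–10) were infected with 100 CCID50 of virus, and serial compound dilutions were added at infection. Plates were incubated at 37 °C for 3 days, until complete CPE appeared in untreated virus controls.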

[2] = system: Feline infectious peritonitis virus; assay: Antiviral activity against Feline Infectious peritonitis virus infected cat CRFK cells assessed as reduction of virus-induced cytopathic effect after 3 days by colorimetric formazan-based MTS assay; assay type: functional, organism-based; settings: Alphacoronavirus 1, CRFK, 72 h; how it was run: as §1
[3] = Cytotoxicity against Felis catus (cat) CRFK cells assessed as change in cellular morphology; assay type: cell-based; settings: crfk
How it was run: (§3)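 Uninfected cells were exposed to compound in parallel with the antiviral cultures. The read-out is the minimum cytotoxic concentration that causes a microscopically detectable alteration of normal cell morphology.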

[4] = Inhibition of beta lactamase assessed as increase in time taken for iodine decolorization relative to control; parameters: concentration or dose not given beside the values; settings: concentration not given here
[5] = Inhibition of beta lactamase assessed as time for decolorization of iodine (reference value: 79.5 secs)
CCRF-CEM = assay: Cytotoxicity against Homo sapiens (human) CEM cells assessed as growth inhibition after 72 hr by coulter counter analysis; assay type: functional, cell-based
How it was run: (§4)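 Cells in growth medium were allowed to proliferate with variable compound amounts at 37 °C in a humidified CO2 atmosphere. Incubation ran 48 h for L1210, 72 h for CEM and 96 h for HeLa. Cells were then counted with a Coulter counter.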

L1210 = assay: Cytotoxicity against Mus musculus (mouse) L1210 cells assessed as growth inhibition after 48 hr by coulter counter analysis; assay type: functional, cell-based; settings: L1210, 48 h; how it was run: as §4
Influenza A virus = assay: Antiviral activity against Unidentified Influenza A virus (H1N1) infected MDCK cells assessed as reduction of virus-induced cytopathic effect after 3 days by colorimetric formazan-based MTS assay; assay type: functional, organism-based; settings: 72 h; how it was run: as §1
[6] = (§5) Cytotoxicity against MDCK cells assessed as change in cellular morphology; assay type: cell-based, Canis lupus familiaris; settings: dog, MDCK cells; how it was run: as §3
MDCK = assay: as §5; assay type: cell-based, Canis lupus familiaris; settings: dog, mdck; how it was run: as §3
Punta Toro virus = assay: Antiviral activity against Punta Toro virus infected in African green monkey Vero cells assessed as reduction of virus-induced cytopathic effect after 3 days by colorimetric formazan-based MTS assay; assay type: functional, organism-based; settings: 72 h; how it was run: as §1
Coxsackievirus B4 [7] = assay: Antiviral activity against Human coxsackievirus B4 infected African green monkey Vero cells assessed as reduction of virus-induced cytopathic effect after 3 days by colorimetric formazan-based MTS assay; assay type: functional, organism-based; settings: Enterovirus B, 72 h; how it was run: as §1
Respirovirus muris = assay: Antiviral activity against Sendai virus infected African green monkey Vero cells assessed as reduction of virus-induced cytopathic effect after 3 days by colorimetric formazan-based MTS assay; assay type: functional, organism-based; settings: 72 h
[8] = system: Mammalian orthoreovirus 1; assay: Antiviral activity against Mammalian orthoreovirus 1 infected African green monkey Vero cells assessed as reduction of virus-induced cytopathic effect after 3 days by colorimetric formazan-based MTS assay; assay type: functional, organism-based; settings: Mammalian orthoreovirus 1, Vero, 72 h; how it was run: as §2
Human respirovirus 3 = assay: Antiviral activity against Human parainfluenza virus 3 infected African green monkey Vero cells assessed as reduction of virus-induced cytopathic effect after 3 days by colorimetric formazan-based MTS assay; assay type: functional, organism-based; settings: Human respirovirus 3, Vero, 72 h; how it was run: as §2
[9] = Cytotoxicity against Chlorocebus aethiops (African green monkey) Vero cells assessed as change in cellular morphology; assay type: cell-based; settings: chlorocebus sabaeus
[10] = system: Respiratory syncytial virus; assay: Antiviral activity against Respiratory syncytial virus infected human HeLa cells assessed as reduction of virus-induced cytopathic effect after 3 days by colorimetric formazan-based MTS assay; assay type: functional, organism-based; settings: 72 h; how it was run: as §1
[11] = system: Vesicular stomatitis virus; assay: Antiviral activity against Vesicular stomatitis virus infected human HeLa cells assessed as reduction of virus-induced cytopathic effect after 3 days by colorimetric formazan-based MTS assay; assay type: functional, organism-based; settings: 72 h; how it was run: as §1
Coxsackievirus B4 [12] = assay: Antiviral activity against Human coxsackievirus B4 infected human HeLa cells assessed as reduction of virus-induced cytopathic effect after 3 days by colorimetric formazan-based MTS assay; assay type: functional, organism-based; settings: Enterovirus B, 72 h; how it was run: as §1
[13] = (§6) Cytotoxicity against Homo sapiens (human) HeLa cells assessed as change in cellular morphology; assay type: cell-based; settings: HeLa cells; how it was run: as §3
HeLa = assay: as §6; assay type: cell-based; settings: hela; how it was run: as §3
Human alphaherpesvirus 1 [14] = assay: Antiviral activity against acyclovir-resistant thymidine kinase negative Human herpesvirus 1 strain KOS infected human HEL cells assessed as reduction of virus-induced cytopathic effect after 3 days by colorimetric formazan-based MTS assay; assay type: functional, organism-based; settings: Human alphaherpesvirus 1, KOS, 72 h; how it was run: as §1
[15] = system: Vesicular stomatitis virus; assay: Antiviral activity against Vesicular stomatitis virus infected human HEL cells assessed as reduction of virus-induced cytopathic effect after 3 days by colorimetric formazan-based MTS assay; assay type: functional, organism-based; settings: 72 h; how it was run: as §1
Vaccinia virus = assay: Antiviral activity against Vaccinia virus infected human HEL cells assessed as reduction of virus-induced cytopathic effect after 3 days by colorimetric formazan-based MTS assay; assay type: functional, organism-based; settings: Orthopoxvirus vaccinia, 72 h; how it was run: as §1
Human alphaherpesvirus 2 = assay: Antiviral activity against Human herpesvirus 2 strain G infected human HEL cells assessed as reduction of virus-induced cytopathic effect after 3 days by colorimetric formazan-based MTS assay; assay type: functional, organism-based; settings: Human alphaherpesvirus 2, strain G, 72 h; how it was run: as §1
[16] = Cytotoxicity against Homo sapiens (human) HEL cells assessed as change in cellular morphology; assay type: cell-based
Candida albicans = assay: Antifungal activity against Candida albicans assessed as growth inhibition at 50 ug/ml by cup-plate method (reference value: 8 to 10 mm); assay type: functional; settings: read-out: DIZ
Aspergillus niger = assay: Antifungal activity against Aspergillus niger assessed as growth inhibition at 50 ug/ml by cup-plate method (reference value: 8 to 10 mm); assay type: functional; settings: read-out: DIZ
Salmonella typhi = assay: Antibacterial activity against Salmonella enterica subsp. enterica serovar Typhi assessed as growth inhibition at 50 ug/ml by cup-plate method (reference value: 8 to 10 mm); assay type: functional; settings: read-out: DIZ
Proteus vulgaris = assay: Antibacterial activity against Proteus vulgaris assessed as growth inhibition at 50 ug/ml by cup-plate method (reference value: 8 to 10 mm); assay type: functional; settings: read-out: DIZ
Escherichia coli = assay: Antibacterial activity against Escherichia coli assessed as growth inhibition at 50 ug/ml by cup-plate method (reference value: 8 to 10 mm); assay type: functional; settings: read-out: DIZ
Bacillus subtilis = assay: Antibacterial activity against Bacillus subtilis assessed as growth inhibition at 50 ug/ml by cup-plate method (reference value: 8 to 10 mm); assay type: functional; settings: read-out: DIZ
Klebsiella pneumoniae = assay: Antibacterial activity against Klebsiella pneumoniae assessed as growth inhibition at 50 ug/ml by cup-plate method (reference value: 8 to 10 mm); assay type: functional; settings: read-out: DIZ
Staphylococcus aureus = assay: Antibacterial activity against Staphylococcus aureus assessed as growth inhibition at 50 ug/ml by cup-plate method (reference value: 8 to 10 mm); assay type: functional; settings: read-out: DIZ

SMILES: CCN(CC)CN1C(=O)/C(=N/NC(=S)Nc2ccc(C)cc2)c2ccccc21
- EC50 (Influenza B virus): > 0.16 µM
- EC50 (Influenza A virus H3N2): > 0.16 µM
- EC50 (Human alphaherpesvirus 1 [1]): 14 µM
- EC50 (Felid alphaherpesvirus 1): > 0.8 µM
- EC50 [2]: > 0.8 µM
- CC50 [3]: 3.8 µM
- inhibition [4]: 45.5%
- TIME [5]: 0.0405 h
- IC50 (CCRF-CEM): 12 µM
- IC50 (L1210): 29 µM
- EC50 (Influenza A virus): > 0.16 µM
- MCC [6]: 800 nM
- CC50 (MDCK): 0.2 µM
- EC50 (Punta Toro virus): > 20 µM
- EC50 (Coxsackievirus B4 [7]): > 20 µM
- EC50 (Respirovirus muris): > 20 µM
- EC50 [8]: > 20 µM
- EC50 (Human respirovirus 3): > 20 µM
- MCC [9]: 100 µM
- EC50 [10]: > 20 µM
- EC50 [11]: > 20 µM
- EC50 (Coxsackievirus B4 [12]): > 20 µM
- MCC [13]: ≥ 20 µM
- CC50 (HeLa): 10.7 µM
- EC50 (Human alphaherpesvirus 1 [14]): ≥ 20 µM
- EC50 [15]: > 20 µM
- EC50 (Vaccinia virus): 11 µM
- EC50 (Human alphaherpesvirus 2): 12 µM
- MCC [16]: 100 µM
- zone of inhibition at 50 µg/mL (Candida albicans): 11 mm
- zone of inhibition at 50 µg/mL (Aspergillus niger): 11 mm
- zone of inhibition at 50 µg/mL (Salmonella typhi): 21 mm
- zone of inhibition at 50 µg/mL (Proteus vulgaris): 11 mm
- zone of inhibition at 50 µg/mL (Escherichia coli): 21 mm
- zone of inhibition at 50 µg/mL (Bacillus subtilis): 21 mm
- zone of inhibition at 50 µg/mL (Klebsiella pneumoniae): 11 mm
- zone of inhibition at 50 µg/mL (Staphylococcus aureus): 21 mm

SMILES: CCN(CC)CN1C(=O)/C(=N/NC(=S)Nc2ccc(Cl)cc2)c2cc(Cl)ccc21
- EC50 (Influenza B virus): > 0.8 µM
- EC50 (Influenza A virus H3N2): > 0.8 µM
- EC50 (Human alphaherpesvirus 1 [1]): > 20 µM
- EC50 (Felid alphaherpesvirus 1): > 4 µM
- EC50 [2]: > 4 µM
- CC50 [3]: 9.1 µM
- inhibition [4]: 44.2%
- TIME [5]: 0.0395 h
- IC50 (CCRF-CEM): > 125 µM
- IC50 (L1210): > 125 µM
- EC50 (Influenza A virus): > 0.8 µM
- MCC [6]: ≥ 800 nM
- CC50 (MDCK): 2.4 µM
- EC50 (Punta Toro virus): > 20 µM
- EC50 (Coxsackievirus B4 [7]): > 20 µM
- EC50 (Respirovirus muris): > 20 µM
- EC50 [8]: > 20 µM
- EC50 (Human respirovirus 3): > 20 µM
- MCC [9]: 100 µM
- EC50 [10]: > 20 µM
- EC50 [11]: > 20 µM
- EC50 (Coxsackievirus B4 [12]): > 20 µM
- MCC [13]: 100 µM
- CC50 (HeLa): 9.4 µM
- EC50 (Human alphaherpesvirus 1 [14]): > 20 µM
- EC50 [15]: > 20 µM
- EC50 (Vaccinia virus): > 20 µM
- EC50 (Human alphaherpesvirus 2): > 20 µM
- MCC [16]: 100 µM
- zone of inhibition at 50 µg/mL (Candida albicans): 21 mm
- zone of inhibition at 50 µg/mL (Aspergillus niger): 21 mm
- zone of inhibition at 50 µg/mL (Salmonella typhi): 21 mm
- zone of inhibition at 50 µg/mL (Proteus vulgaris): 21 mm
- zone of inhibition at 50 µg/mL (Escherichia coli): 21 mm
- zone of inhibition at 50 µg/mL (Bacillus subtilis): 21 mm
- zone of inhibition at 50 µg/mL (Klebsiella pneumoniae): 11 mm
- zone of inhibition at 50 µg/mL (Staphylococcus aureus): 21 mm
